Laboratory results reported in PubChem BioAssay.
Several values for one entry are separate records, joined by “and”; a condition that tells them apart may be missing. Identical values can stand only once. Activity calls are given as the source filed them.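 The calls were made as follows, unless noted: active = viability at or under a set limit in both replicates, limit being median viability minus 3 SD (cut at about 48% in these data, passing the limit was not always enough); inconclusive = at or under the limit in just one replicate; inactive = at or above the limit in both replicates.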

How the values were obtained:
[1] = SK-BR-3 cell growth inhibitors, pilot screen, 24 h, human (AID 572;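 active = viability at or below 10% of carrier control in both of two separate runs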;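 also: compound exposure lasted between 18 and 24 h rather than exactly 24 h; 100% = carrier-treated control wells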); details: SK-BR-3 viability, CellTiter-Glo luminescence, at 10 µM, stronger effect = lower value
[2] = HUVEC growth inhibition – cell-based, human, primary screen (AID 575;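 active = viability at or below 30% in both replicate assays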;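 also: 100% = median of untreated cell wells with 0.1% DMSO on each plate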); details: HUVEC proliferation, CellTiter-Glo luminescence, 72 h; at 10 µM; stronger effect = lower value
In short: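 material = primary HUVEC, no more than 12 passages | input = 1250 cells per well | controls = vehicle and MePR control wells | measured by = CTG luminescence | times = 72 h compound incubation | format = collagen-coated 384-well format | read-out = % viability vs DMSO wells | doses = single 10 µM dose, 0.1% DMSO, from 5x medium stock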

[3] = growth inhibitors of H69AR lung tumor, primary screen, human, duplicate replicates (AID 580); details: H69AR lung tumor cells viability, ATP luminescence, 72 h; at 10 µM; stronger effect = lower value;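 also: 100% = mean luminescence of untreated wells and 0% = no signal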
[4] = reversal of MRP1-mediated doxorubicin resistance, pilot screen, H69AR cells, doxorubicin co-treatment (AID 601;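 active = viability loss from added drug above about 55%, and viability with drug at most 40%, in both replicates, limit read from the data, passing the limit was not always enough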); details: CellTiter-Glo, 72 h, at 10 µM; for differential viability (reversal): stronger effect = higher value
[5] = 384-well plate pilot, post-Golgi transport modulator project, inhibition of yeast transport mutant growth (AID 636; in the data active = inhibition above about 31%); details: absorbance 615 nm, about 18 h, stronger effect = higher value
[6] = growth suppression of yeast trafficking mutant, preliminary HTS, modulators of trafficking downstream of Golgi apparatus project, 1536-format plate, OD 615 nm (AID 637; in the data active = inhibition above about 30%); details: yeast transport mutant growth, absorbance 615 nm, 18 h; stronger effect = higher value
[7] = H69AR cells + 2 uM doxorubicin, measured here: viability with 2 uM doxorubicin, stronger effect = lower value
[8] = H69AR cells, compound alone cytotoxicity

Cc1cc(C)cc(OCC(=O)NC2=NCCS2)c1
viability [1]: 100% (inactive) | viability [2]: 87.5% (inactive) | viability [3]: 96.1% (inactive) | differential viability (reversal) ([4]; H69AR cells + 2 uM doxorubicin): 2.82% (inactive) | viability [4, 7]: 93.3% | viability [4, 8]: 96.1% | inhibition [5]: 0.39% (inactive) | inhibition [6]: 1.48% (inactive)

CCOc1cc2[nH]c(=O)n(CCC(=O)NCCc3ccc(OC)c(OC)c3)c(=O)c2cc1OCC
viability [1]: 103% (inactive) | viability [2]: 75.4% (inactive) | viability [3]: 96.8% (inactive) | differential viability (reversal) ([4]; H69AR cells + 2 uM doxorubicin): 17.1% (inactive) | viability [4, 7]: 79.7% | viability [4, 8]: 96.8% | inhibition [5]: -3.38% (inactive) | inhibition [6]: -0.98% (inactive)

Cc1nc(NC(=O)c2ccccc2)sc1-c1csc(NCc2ccco2)n1
viability [1]: 82% (inactive) | viability [2]: 89% (inactive) | viability [3]: 20.2% (active) | differential viability (reversal) ([4]; H69AR cells + 2 uM doxorubicin): -42.5% (inactive) | viability [4, 7]: 62.7% | viability [4, 8]: 20.2% | inhibition [5]: 34.6% (active) | inhibition [6]: 9.27% (inactive)

Cc1ccc(N(CC2=NCCN2)c2cccc(O)c2)cc1
viability [1]: 85% (inactive) and 113% (inactive) | viability [2]: 84.3% (inactive) and 64.3% (inactive) | viability [3]: 98.5% (inactive) and 92.6% (inactive) | differential viability (reversal) ([4]; H69AR cells + 2 uM doxorubicin): -1.66% (inactive) and 11.9% (inactive) | viability [4, 7]: 100% and 80.7% | viability [4, 8]: 98.5% and 92.6% | inhibition [5]: -1.43% (inactive) and 1.17% (inactive) | inhibition [6]: -3.17% (inactive) and 0.5% (inactive)

COCCCn1c(=N)c(C(=O)NCC2CCCO2)cc2c(=O)n3cccc(C)c3nc21 (configuration not stated)
viability [1]: 62% (inactive) | viability [2]: 93% (inactive) | viability [3]: 98.7% (inactive) | differential viability (reversal) ([4]; H69AR cells + 2 uM doxorubicin): 5.39% (inactive) | viability [4, 7]: 93.3% | viability [4, 8]: 98.7% | inhibition [5]: -6.8% (inactive) | inhibition [6]: 2.18% (inactive)

CN(c1ccc(OCc2nnc(-c3ccccc3)o2)cc1)S(=O)(=O)c1ccccc1
viability [1]: 99% (inactive) | viability [2]: 96.6% (inactive) | viability [3]: 82.9% (inactive) | differential viability (reversal) ([4]; H69AR cells + 2 uM doxorubicin): 2.42% (inactive) | viability [4, 7]: 80.5% | viability [4, 8]: 82.9% | inhibition [5]: -7.7% (inactive) | inhibition [6]: -5.45% (inactive)

Cc1ccccc1-n1nnc2c(=O)oc3ccccc3c21
viability [1]: 99.5% (inactive) | viability [2]: 64.9% (inactive) | viability [3]: 85.8% (inactive) | differential viability (reversal) ([4]; H69AR cells + 2 uM doxorubicin): 1.29% (inactive) | viability [4, 7]: 84.5% | viability [4, 8]: 85.8% | inhibition [5]: -4.47% (inactive) | inhibition [6]: 5.83% (inactive)

Cc1nc(NC(=O)C23CCC(C)(C(=O)O2)C3(C)C)sc1C (configuration not stated)
viability [1]: 133% (inactive) | viability [2]: 107% (inactive) | viability [3]: 99.2% (inactive) | differential viability (reversal) ([4]; H69AR cells + 2 uM doxorubicin): 13.9% (inactive) | viability [4, 7]: 85.4% | viability [4, 8]: 99.2% | inhibition [5]: -2.99% (inactive) | inhibition [6]: 0.16% (inactive)

O=C(CN1C(=O)COc2ccccc21)N(Cc1cccnc1)Cc1ccccc1F
viability [1]: 78% (inactive) | viability [2]: 96.6% (inactive) | viability [3]: 83.5% (inactive) | differential viability (reversal) ([4]; H69AR cells + 2 uM doxorubicin): 8.57% (inactive) | viability [4, 7]: 74.9% | viability [4, 8]: 83.5% | inhibition [5]: -2.97% (inactive) | inhibition [6]: 0.55% (inactive)

Cc1ccc(S(=O)(=O)NCC(=O)OCC(=O)Nc2ncc(Cl)cc2Cl)cc1
viability [1]: 82% (inactive) | viability [2]: 91.2% (inactive) | viability [3]: 99.6% (inactive) | differential viability (reversal) ([4]; H69AR cells + 2 uM doxorubicin): -16.6% (inactive) | viability [4, 7]: 116% | viability [4, 8]: 99.6% | inhibition [5]: -5.21% (inactive) | inhibition [6]: 1.45% (inactive)

Cc1cc(C(=O)CSc2nnc(-c3ccccc3)n2C)c(C)n1C
viability [1]: 83% (inactive) | viability [2]: 107% (inactive) | viability [3]: 95.5% (inactive) | differential viability (reversal) ([4]; H69AR cells + 2 uM doxorubicin): -3% (inactive) | viability [4, 7]: 98.5% | viability [4, 8]: 95.5% | inhibition [5]: 1.78% (inactive) | inhibition [6]: 0.73% (inactive)

O=C1CCCN1Cc1ncnn1-c1ccccc1
viability [1]: 89% (inactive) | viability [2]: 108% (inactive) | viability [3]: 112% (inactive) | differential viability (reversal) ([4]; H69AR cells + 2 uM doxorubicin): 14.7% (inactive) | viability [4, 7]: 97.1% | viability [4, 8]: 112% | inhibition [5]: 0.27% (inactive) | inhibition [6]: -6.55% (inactive)

CCn1nnnc1SCC(=O)Nc1nc(-c2cccs2)cs1
viability [1]: 110% (inactive) | viability [2]: 83.8% (inactive) | viability [3]: 86.5% (inactive) | differential viability (reversal) ([4]; H69AR cells + 2 uM doxorubicin): 18.2% (inactive) | viability [4, 7]: 68.3% | viability [4, 8]: 86.5% | inhibition [5]: -11% (inactive) | inhibition [6]: 3.87% (inactive)

Cn1cnnc1Sc1nc2c(c(=O)n(C)c(=O)n2C)n1Cc1ccccc1Cl
viability [1]: 72% (inactive) | viability [2]: 98.5% (inactive) | viability [3]: 90.3% (inactive) | differential viability (reversal) ([4]; H69AR cells + 2 uM doxorubicin): -2.15% (inactive) | viability [4, 7]: 92.4% | viability [4, 8]: 90.3% | inhibition [5]: -3.7% (inactive) | inhibition [6]: 0.91% (inactive)

CC(C)OC(=O)C(C)(C)Oc1ccc(C(=O)c2ccc(Cl)cc2)cc1
viability [1]: 88% (inactive) | viability [2]: 90.1% (inactive) | viability [3]: 103% (inactive) | differential viability (reversal) ([4]; H69AR cells + 2 uM doxorubicin): 8.95% (inactive) | viability [4, 7]: 94.5% | viability [4, 8]: 103% | inhibition [5]: 0.78% (inactive) | inhibition [6]: -7.67% (inactive)

Oc1c(I)cc(I)c2cccnc12
viability [1]: 61% (inactive) | viability [2]: 71.3% (inactive) | viability [3]: 84.6% (inactive) | differential viability (reversal) ([4]; H69AR cells + 2 uM doxorubicin): -6.25% (inactive) | viability [4, 7]: 90.9% | viability [4, 8]: 84.6% | inhibition [5]: -2.73% (inactive) | inhibition [6]: 1% (inactive)

Cc1cc(-c2ccccc2)nnc1NCCN1CCOCC1
viability [1]: 98% (inactive) | viability [2]: 85.7% (inactive) | viability [3]: 89.7% (inactive) | differential viability (reversal) ([4]; H69AR cells + 2 uM doxorubicin): -2.49% (inactive) | viability [4, 7]: 92.1% | viability [4, 8]: 89.7% | inhibition [5]: 1.69% (inactive) | inhibition [6]: -3.17% (inactive)

Nc1ccc(S(=O)(=O)c2ccc(N)cc2)cc1
viability [1]: 95% (inactive) | viability [2]: 85.9% (inactive) | viability [3]: 106% (inactive) | differential viability (reversal) ([4]; H69AR cells + 2 uM doxorubicin): 19.4% (inactive) | viability [4, 7]: 87.1% | viability [4, 8]: 106% | inhibition [5]: -2.21% (inactive) | inhibition [6]: 5.17% (inactive)

COc1ccccc1NC(=O)C(C)NS(=O)(=O)c1ccc(F)cc1 (configuration not stated)
viability [1]: 141% (inactive) | viability [2]: 89.5% (inactive) | viability [3]: 89.2% (inactive) | differential viability (reversal) ([4]; H69AR cells + 2 uM doxorubicin): 0.595% (inactive) | viability [4, 7]: 88.6% | viability [4, 8]: 89.2% | inhibition [5]: -5.58% (inactive) | inhibition [6]: 0% (inactive)
